Published values gathered from unrelated publications.
DRD3: D(3) dopamine receptor (DRD3, Homo sapiens, UniProt P35462)
GLP1R: Glucagon-like peptide 1 receptor (GLP1R, Homo sapiens, UniProt P43220)

COc1ncccc1-c1cnn2ccc(N3CCN(C(=O)OC(C)C)CC3)nc12  IC50 (Glutamate NMDA receptor; GRIN1/GRIN2B (GRIN1/GRIN2B, Homo sapiens, UniProt Q05586+Q13224); ion current; inhibitor): > 25000 nM
CC(CCc1ccc(O)cc1)NCCc1ccc(O)c(O)c1 (stereo not drawn)  IC50 (DRD3; ligand displacement; radioligand): 530 nM
CC[C@H](C)[C@H](NC(=O)[C@H](CO)NC(=O)[C@H](CC(=O)O)NC(=O)[C@H](CC(C)C)NC(=O)[C@@H](NC(=O)[C@H](CCCCN)NC(=O)[C@H](CC(N)=O)NC(=O)[C@@H](NC(=O)[C@H](CC(=O)O)NC(=O)[C@H](CO)NC(=O)[C@@H](NC(=O)[C@H](Cc1ccccc1)NC(=O)[C@H](CO)NC(=O)CNC(=O)[C@H](CC(=O)O)NC(=O)[C@@H](NC(=O)[C@@H](N)Cc1c[nH]cn1)C(C)C)[C@@H](C)O)C(C)C)C(C)C)C(=O)N[C@@H](C)C(=O)N[C@@H](C)C(=O)N[C@@H](CCCCN)C(=O)N[C@@H](CCC(=O)O)C(=O)N[C@@H](Cc1ccc(O)cc1)C(=O)N[C@@H](CC(C)C)C(=O)N[C@@H](CCC(N)=O)C(=O)N[C@@H](Cc1c[nH]c2ccccc12)C(=O)N[C@H](C(=O)N[C@@H](CCSC)C(=O)N[C@@H](CC(N)=O)C(=O)N[C@@H](CO)C(=O)N[C@@H](CCCCN)C(=O)N[C@@H](C)C(=O)N[C@@H](CO)C(=O)NCC(=O)O)C(C)C  EC50 (GLP1R; reporter gene; agonist; luciferase): 3.64 nM
CC(C)[C@@H]1NC(=O)[C@H](CO)NC(=O)[C@H](CO)NC(=O)[C@H](CO)N(C)C(=O)[C@H](CC(=O)O)NC(=O)[C@H](CO)NC(=O)[C@H](Cc2ccccc2)NC(=O)CSC[C@@H](C(=O)NCC(N)=O)NC(=O)[C@H](CC(N)=O)NC(=O)[C@H](CCCNC(=N)N)NC(=O)[C@H](C)NC(=O)[C@H](Cc2ccc(-c3ccccc3)cc2)NC(=O)[C@H](CC(N)=O)NC(=O)[C@@H]2CCCN2C1=O  Ki (Protein Mdm4 (MDM4, Homo sapiens, UniProt O15151); ligand displacement; TR-FRET): > 8880 nM
CC(C)(O)[C@@H](Nc1nc(Cl)nc2c1ncn2[C@H]1[C@H](O)[C@H](O)[C@]2(CO)C[C@H]12)C1CC1  Ki (DRD3; ligand displacement; radioligand): 1350 nM
CP(=O)(O)CCC(N)C(=O)O (racemic)  Ki (Glutamine synthetase (glnA, Escherichia coli K-12, UniProt P0A9C5); enzyme activity; inhibitor): 800 nM
CCCC[C@@H](NC(=O)[C@@H](N)Cc1c(C)cc(O)cc1C)C(=O)NCC(=O)N[C@@H](Cc1ccc(F)cc1)C(=O)N(C)CCC[C@@]1(c2ccc(F)cc2)OCc2cc(C#N)ccc21  Ki (DRD3; ligand displacement; radioligand): 2000 nM
CSCC[C@H](NC(=O)[C@H](CCC(=O)O)NC(=O)[C@@H]1CCCN1C(=O)[C@@H](NC(=O)[C@@H]1CCCN1)[C@@H](C)O)C(=O)N[C@@H](CCCNC(=N)N)C(=O)N[C@@H](CCC(=O)O)C(=O)N[C@@H](CCCCN)C(=O)N[C@@H](CC(C)C)C(=O)N[C@H]1CSSC[C@@H]2NC(=O)[C@@H](NC(=O)[C@H](CC(C)C)NC(=O)[C@@H](NC(=O)[C@H](CCC(N)=O)NC(=O)[C@H](CC(C)C)NC(=O)[C@H](CC(=O)O)NC(=O)[C@@H]3CCC(=O)N3)[C@@H](C)O)CSSC[C@H](NC(=O)CNC(=O)[C@H](CO)NC(=O)[C@H](CC(C)C)NC2=O)C(=O)N[C@@H]([C@@H](C)O)C(=O)N[C@@H](CCC(N)=O)C(=O)N[C@@H](CCC(N)=O)C(=O)N[C@@H](CC(=O)O)C(=O)N[C@@H](CC(C)C)C(=O)N[C@@H](CC(C)C)C(=O)N[C@@H]([C@@H](C)O)C(=O)N[C@@H](CC(C)C)C(=O)N[C@H](C(=O)N2CCC[C@H]2C(=O)N[C@@H](Cc2ccc(O)cc2)C(=O)O)CSSC[C@@H](C(=O)NCC(=O)NCC(=O)N2CCC[C@H]2C(=O)N[C@@H](CCCNC(=N)N)C(=O)N[C@@H](Cc2c[nH]c3ccccc23)C(=O)N[C@@H](CO)C(=O)N[C@H](C(=O)N[C@@H](CCC(=O)O)C(=O)N[C@@H](C)C(=O)O)[C@@H](C)O)NC(=O)[C@H](C(C)C)NC(=O)[C@H](CCCNC(=N)N)NC(=O)[C@H](C(C)C)NC(=O)[C@H](CC(C)C)NC(=O)[C@H](C)NC(=O)[C@H](CCCNC(=N)N)NC(=O)[C@H](C(C)C)NC(=O)[C@H](Cc2ccccc2)NC(=O)[C@H](Cc2c[nH]cn2)NC(=O)[C@H](Cc2c[nH]cn2)NC(=O)CNC1=O  Ki (Relaxin receptor 2 (RXFP2, Homo sapiens, UniProt Q8WXD0); ligand displacement in cells): 3.63 nM
CC(C)C[C@H](NC(=O)[C@H](Cc1ccc(O)cc1)NC(=O)[C@H](CO)NC(=O)[C@H](CO)NC(=O)[C@@H](NC(=O)[C@H](CC(=O)O)NC(=O)[C@H](CO)NC(=O)[C@@H](NC(=O)[C@H](Cc1ccc(O)cc1)NC(=O)[C@@H](NC(=O)CNC(=O)[C@H](CC(=O)O)NC(=O)[C@H](C)NC(=O)[C@@H](N)Cc1c[nH]cn1)[C@@H](C)O)[C@@H](C)O)C(C)C)C(=O)N[C@@H](CCC(N)=O)C(=O)N[C@@H](CC(=O)O)C(=O)N[C@@H](CCC(N)=O)C(=O)N[C@@H](C)C(=O)N[C@@H](C)C(=O)N[C@@H](CCCCN)C(=O)N[C@@H](CCC(=O)O)C(=O)N[C@@H](Cc1ccccc1)C(=O)N[C@H](C(=O)N[C@@H](CO)C(=O)N[C@@H](Cc1c[nH]c2ccccc12)C(=O)N[C@@H](CC(C)C)C(=O)N[C@@H](CCCCN)C(=O)N[C@H](C(=O)NCC(=O)N[C@@H](CCCNC(=N)N)C(=O)NCC(=O)O)[C@@H](C)O)C(C)C  EC50 (GLP1R; reporter gene; agonist; luciferase): 0.436 nM
